Screening results as filed in PubChem.
OXTR agonist = activates the human oxytocin receptor; activation, % at 3 µM; CHO-OTR cells, Fluo-8 calcium fluorescence; normalized: DMSO 0%, oxytocin 100%; P30559; 0.32% of 320,000 active;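 active = activation above the mean of all tested compounds plus 3 SD, cutoff set per screening run, cut at about 20% in these data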;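 note: peak over basal fluorescence ratio from a 100 s FLIPR kinetic read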
CHO parental Ca = counter-screen for OX1R antagonists: effect in parental CHO cells; parental CHO-K1, ATP-induced calcium, Fluo-8 fluorescence; inhibition, % at 5.6 µM; 0.63% of 330,000 active; AID 463079;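 active = inhibition above that plate's mean sample inhibition plus 3 SD, cut at about 26% in these data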;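 note: 0% = ATP-challenged DMSO wells and 100% = DMSO wells without ATP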
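Test system: parental CHO cells; detection: calcium-sensitive Fluo-8 fluorescence; evaluation: percent inhibition of calcium signal; also added: ATP as calcium-mobilizing challenge; repeats: one well per compound; control set: ATP-challenged DMSO wells low, unchallenged DMSO wells high; compound: single nominal dose of 5.6 µM per compound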
OX1R antag-1 = antagonists of human orexin 1 receptor (OX1R) | O43613 | OX1R-expressing cells, FRET antagonist read-out | 1.8% of 330,000 active | inhibition, % at 6.6 µM | AID 485270; in the data active = inhibition mostly above about 38%, no sharp cut-off; inactive = mostly below about 40%;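 note: 0% = agonist challenge alone and 100% = reference antagonist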
V1aR counter = counter-screen for oxytocin receptor agonists: human V1a receptor agonists; P37288; CHO-V1R cells, Fluo-8 calcium fluorescence, agonist mode; 0% DMSO, 100% 3 nM vasopressin; activation, % at 3 µM; 0.25% of 320,000 active;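 active = activation above the mean activation of all tested compounds plus 3 SD, per screening run, cut at about 20% in these data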;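 note: signal is peak over basal fluorescence ratio across a 100 second FLIPR read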
Target sequence (P37288 whole entry, looked up): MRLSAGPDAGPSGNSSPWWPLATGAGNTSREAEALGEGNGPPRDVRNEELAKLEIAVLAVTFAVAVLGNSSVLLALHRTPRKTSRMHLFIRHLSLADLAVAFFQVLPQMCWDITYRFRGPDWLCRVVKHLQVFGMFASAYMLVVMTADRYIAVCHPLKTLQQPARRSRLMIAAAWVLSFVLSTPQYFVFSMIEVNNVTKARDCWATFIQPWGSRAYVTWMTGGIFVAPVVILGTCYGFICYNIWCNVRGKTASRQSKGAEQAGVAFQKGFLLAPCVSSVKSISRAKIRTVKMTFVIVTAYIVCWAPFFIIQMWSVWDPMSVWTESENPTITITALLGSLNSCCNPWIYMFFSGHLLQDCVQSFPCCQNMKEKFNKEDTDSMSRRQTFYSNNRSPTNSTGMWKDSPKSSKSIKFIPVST
OX1R antag-2 = antagonists of human orexin 1 receptor | O43613 | CHO/OX1R cells, Fluo-8 calcium fluorescence, orexin A | inhibition, % at 5 µM | 0.43% of 330,000 active;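 active = inhibition above its plate's threshold, mean inhibition of all tested compounds on the plate plus 3 SD, cut at about 37% in these data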;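 note: 0% = orexin A challenge wells and 100% = SB-334867-A antagonist wells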
OXTR potentiator = potentiators of human oxytocin receptor; P30559; CHO-OTR cells, Fluo-8 calcium fluorescence, potentiator mode; 0% = oxytocin EC15, 100% = EC100; 0.061% of 320,000 active; activation, % at 3 µM;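 active = activation above that plate's cutoff, the mean activation of tested compounds plus 3 SD, cut at about 6.6% in these data, passing the limit was not always enough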;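 note: 100% uses oxytocin at 75 nM as the full agonist control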
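System: human OTR in CHO cells / Also added: sub-maximal oxytocin, roughly EC15 / Control set: EC15 oxytocin low, 75 nM oxytocin high / Schedule: 6 min compound pre-incubation at room temperature, 100 s kinetic read / Compound: single-point 3.0 µM / Replication: singlicate / Technique: Fluo-8 calcium dye fluorescence / Read-out basis: % activation of max/min ratio relative to oxytocin controls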
OX1R Fluo8 conf = confirmation of human orexin 1 receptor antagonists; shares compounds with OX1R antag-2; CHO/OX1R cells, orexin A calcium Fluo-8 fluorescence; inhibition, % at 5 µM; 38% of 1,100 active; AID 492963; in the data active = inhibition above about 29%;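 note: 0% = agonist challenge alone and 100% = reference antagonist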
CHO Ca triplic = counter-screen: parental CHO calcium response change, triplicate; AID 492965; shares compounds with OX1R antag-2; inhibition, % at 5.6 µM; parental CHO-K1, ATP-induced calcium, Fluo-8 fluorescence; 9.3% of 1,100 active;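 active = inhibition above a per-plate limit, the mean inhibition of that plate's test compounds plus 3 SD, cut at about 25% in these data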;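 note: 0% = ATP challenge with DMSO and 100% = DMSO without ATP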
OX1R HTRF confirm = OX1R (human) antagonism, HTRF confirmed; OX1R-expressing cells, HTRF antagonist assay; shares compounds with OX1R antag-1; inhibition, % at 6.6 µM; 49% of 1,800 active; AID 492964; in the data active = inhibition above about 55%;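 note: CHO cells expressing OX1R stimulated with orexin A at about EC80; 0% = agonist challenge alone and 100% = reference antagonist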
CHO-K1 HTRF cnt = counter-screen for OX1R antagonists: effect in parental CHO-K1 cells | shares compounds with OX1R antag-1 | HTRF counterscreen | inhibition, % at 6.6 µM | 48% of 1,800 active; in the data active = inhibition above about 17%;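 note: 0% = agonist challenge with vehicle and 100% = vehicle alone without agonist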
Numbers without * were called inactive; x = no result given. A selection: hits, their analogues and other compounds. The true share with any hit is near 2.7%.

SMILES	OXTR agonist	CHO parental Ca	OX1R antag-1	V1aR counter	OX1R antag-2	OXTR potentiator	OX1R Fluo8 conf	CHO Ca triplic	OX1R HTRF confirm	CHO-K1 HTRF cnt
CN(C(=O)Cn1nnc(-c2cccnc2)n1)C1CCCCC1	2	-8	7	1	-1	2	x	x	x	x
CC(CC(=O)Nc1cccc(S(=O)(=O)N2CCCCC2)c1)c1ccccc1 (configuration not stated)	6	-8	29*	8	35	-11	3	-13	49	3
Oc1ccccc1-c1nc(NCC2CCCO2)c2ccccc2n1 (configuration not stated)	-1	-21	97*	-1	63*	-15	44*	-7	88*	16
CCN(CC(O)Cn1c2ccccc2c2ccccc21)S(=O)(=O)c1ccc(C)cc1 (configuration not stated)	-2	-20	11	1	1	-18	x	x	x	x
CC(=O)Nc1cccc(OCC(=O)NC(C)c2ccc3ccccc3c2)c1 (configuration not stated)	3	-13	90*	5	51*	-11	62*	-4	78*	12
COc1cc(Cl)c(C)cc1NC(=O)c1cccc(OC)c1OC	0	-22	70*	1	22	2	7	-3	82*	13
CCOC(=O)C1=CN(Cc2ccco2)S(=O)(=O)NC1CC (configuration not stated)	x	-5	0	x	-1	x	x	x	x	x
Cc1ncc(CO)c2c1Oc1nc(-c3ccccc3F)nc(SCC(=O)N(C)c3ccccc3)c1C2	0	-4	31	1	31	-14	17	-16	x	x
CC1(C(=O)OCC(=O)Nc2nc(-c3ccc(F)c(F)c3)cs2)CC1(Cl)Cl (configuration not stated)	0	18	32	2	28	-16	14	-2	x	x
CCn1c(N)c(C(=O)Nc2ccccc2C(=O)OC)sc1=S	-1	-10	83*	-1	43	-8	42*	-13	86*	7
COC(=O)[C@H](CC(C)C)NS(=O)(=O)N(Cc1ccccc1)[C@@H](CC(C)C)C(=O)OC	0	-27	48*	0	49	0	14	-12	54	5
O=S(=O)(CCSc1nc2ccccc2o1)c1nc2ccccc2s1	0	-1	41*	2	62*	-3	14	14	37	-4
CN(C)CCCN(C(=O)c1cc(-c2cccs2)nc2ccccc12)c1nc2ccc(F)cc2s1	14	14	14	7	15	-9	x	x	x	x
Cc1ccc(NC(=O)CN2CCCC2c2cccs2)cc1S(=O)(=O)N1CCCCC1 (configuration not stated)	1	-6	30*	2	43*	-9	12	1	48	1
Cc1cc(N/N=C/c2ccc(O)c(C)c2O)nc(-c2ccccc2O)n1	1	18	63*	3	51*	-5	39*	4	47	17*
COc1ccc2cc(C(=O)/C=C/c3cc(OC)c(O)c(OC)c3)ccc2c1	7	-15	62*	8	35	-8	49*	-1	75*	-9
COc1ccc(CCNc2cc(C)[nH]c(=O)c2)cc1OC	2	-3	45*	0	31	-12	5	4	18	5
COC(=O)c1ccccc1NC(=O)COc1ccc2c(c1)OCO2	-1	-7	80*	0	-54	0	x	x	63*	14
